In ChEMBL document CHEMBL2440040, “Synthesis of 4″-O-desosaminyl clarithromycin derivatives and their anti-bacterial activities” (2013) one finds MIC data, which are given here for two molecules.

Holding throughout (type): functional
Test [1] relates to Streptococcus pneumoniae. In words: Antibacterial activity against erythromycin-resistant Streptococcus pneumoniae 12-6 by broth microdilution method.
Test [2] deals with Streptococcus pneumoniae. In words: Antibacterial activity against erythromycin-resistant Streptococcus pneumoniae 12-5 by broth microdilution method.
Test [3] has as its system Streptococcus pneumoniae. Kind of test: Antibacterial activity against erythromycin-sensitive Streptococcus pneumoniae 12-14 by broth microdilution method. In outline: (§1)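 Strains obtained from the Institute of Medicinal Biotechnology, Academy of Medical Sciences & Peking Union Medical College. MIC determined in vitro by broth microdilution following NCCLS recommendations.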

Test [4] deals with Streptococcus pneumoniae. Kind of test: Antibacterial activity against erythromycin-sensitive Streptococcus pneumoniae 12-10 by broth microdilution method. Put shortly: as §1
The subject of test [5] is Streptococcus pneumoniae. Kind of test: Antibacterial activity against erythromycin-sensitive Streptococcus pneumoniae 12-8 by broth microdilution method. Put shortly: as §1
The subject of test [6] is Streptococcus pneumoniae. In words: Antibacterial activity against erythromycin-sensitive Streptococcus pneumoniae 12-4 by broth microdilution method.
The test system of test [7] is Streptococcus pneumoniae. In words: Antibacterial activity against erythromycin-sensitive Streptococcus pneumoniae 12-1 by broth microdilution method. Put shortly: as §1
Test [8] concerns Streptococcus pyogenes. Kind of test: Antibacterial activity against erythromycin-resistant Streptococcus pyogenes 11-2 by broth microdilution method.
Test [9] relates to Streptococcus pyogenes. Kind of test: Antibacterial activity against erythromycin-sensitive Streptococcus pyogenes ATCC 19625 by broth microdilution method. In outline: as §1
Test [10] has as its system Staphylococcus epidermidis. Kind of test: Antibacterial activity against methicillin-resistant Staphylococcus epidermidis 12-11 by broth microdilution method.
Test [11] deals with Staphylococcus epidermidis. Kind of test: Antibacterial activity against methicillin-resistant Staphylococcus epidermidis 12-4 by broth microdilution method.
The subject of test [12] is Staphylococcus epidermidis. In words: Antibacterial activity against methicillin-sensitive Staphylococcus epidermidis 12-5 by broth microdilution method. Put shortly:
as §1

Test [13] has as its system Staphylococcus epidermidis. Kind of test: Antibacterial activity against methicillin-sensitive Staphylococcus epidermidis 11-20 by broth microdilution method. Put shortly:
as §1

For test [14], the system named is Staphylococcus epidermidis. Kind of test: Antibacterial activity against methicillin-sensitive Staphylococcus epidermidis ATCC 12228 by broth microdilution method. In outline: as §1
Test [15] deals with Staphylococcus aureus. In words: Antibacterial activity against methicillin-resistant Staphylococcus aureus 12-31 by broth microdilution method.
The subject of test [16] is Staphylococcus aureus. Kind of test: Antibacterial activity against methicillin-sensitive Staphylococcus aureus 12-32 by broth microdilution method. Put shortly: as §1
Test [17] has as its system Staphylococcus aureus. In words: Antibacterial activity against methicillin-sensitive Staphylococcus aureus ATCC 29213 by broth microdilution method. Put shortly: as §1

Each structure is given as a SMILES string. In brackets after ≈: the same amount, converted by molar mass.

On to `CC[C@H]1OC(=O)[C@H](C)[C@@H](O[C@H]2C[C@@](C)(OC)[C@@H](O)[C@H](C)O2)[C@H](C)[C@@H](O[C@@H]2O[C@H](C)C[C@H](N(C)C)[C@H]2O)[C@](C)(OC)C[C@@H](C)C(=O)[C@H](C)[C@@H](O)[C@]1(C)O` [CLARITHROMYCIN], for which the MIC is more than 32 µg/mL in the test on Streptococcus pneumoniae [1]; more than 32 µg/mL in the test on Streptococcus pneumoniae [2]; 1 µg/mL (≈ 1.34 µM) with Streptococcus pneumoniae [3]; 1 µg/mL (≈ 1.34 µM) in the test with Streptococcus pneumoniae [4]; 1 µg/mL (≈ 1.34 µM) against Streptococcus pneumoniae [5]; 2 µg/mL (≈ 2.67 µM) in the test on Streptococcus pneumoniae [6]. Also, the MIC was 1 µg/mL (≈ 1.34 µM) against Streptococcus pneumoniae [7]; 4 µg/mL (≈ 5.35 µM) against Streptococcus pyogenes [8]; not above 1 µg/mL against Streptococcus pyogenes [9]; 4 µg/mL (≈ 5.35 µM) in test [10]; 32 µg/mL (≈ 42.8 µM) in [11]; not above 1 µg/mL in test [12]. Also, the MIC is 8 µg/mL (≈ 10.7 µM) in [13]; not above 1 µg/mL in test [14]; more than 32 µg/mL in the test with Staphylococcus aureus [15]; 4 µg/mL (≈ 5.35 µM) against Staphylococcus aureus [16]; not above 1 µg/mL against Staphylococcus aureus [17].

For the molecule `CC[C@H]1OC(=O)[C@H](C)C(=O)[C@H](C)[C@@H](O[C@@H]2O[C@H](C)C[C@H](N(C)C)[C@H]2O)[C@](C)(OC)C[C@@H](C)C(=O)[C@H](C)[C@H]2N(CCCCn3cnc(-c4cccnc4)c3)C(=O)O[C@]12C` [TELITHROMYCIN], the MIC against Streptococcus pneumoniae [1], against Streptococcus pneumoniae [2], against Streptococcus pneumoniae [3], against Streptococcus pneumoniae [4], with Streptococcus pneumoniae [5] and in the test on Streptococcus pneumoniae [6] was not above 2 µg/mL throughout. Moreover, the MIC was not above 2 µg/mL against Streptococcus pneumoniae [7]; 2 µg/mL (≈ 2.46 µM) in the test on Streptococcus pyogenes [8]; not above 2 µg/mL against Streptococcus pyogenes [9]; not above 2 µg/mL in test [10]; not above 2 µg/mL in test [11]; not above 2 µg/mL in test [12]. Besides, the MIC in test [13] was not above 2 µg/mL; in test [14], not above 2 µg/mL; in the test with Staphylococcus aureus [15], more than 64 µg/mL; in the test on Staphylococcus aureus [16], not above 2 µg/mL; in the test on Staphylococcus aureus [17], not above 2 µg/mL.
